# Assay outcomes: PubChem, several laboratories
# T cell modulator – modulators of CD8 T cell-vesicle binding, primary screen, mouse 2C CD8+ T cells, flow cytometry; AID 2052, 2009; response (vesicle binding), % at 7 µM; actives 0.068% (n = 330,000); 2C CD8+ T cell-vesicle binding; active compounds read low;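 active means response, share of CD8 T cells binding vesicles, and their 90th percentile fluorescence all below set limits, cut at about 80% in these data, passing the limit was not always enough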;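 further: values below 100% mean blocked vesicle binding to the CD8+ T cells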
#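 Material: 2C TCR transgenic mouse naive CD8+ T cells, MACS-purified. Also added: QL9-charged Drosophila Ld/ICAM-1/B7-1 vesicles. Timing: binding 1.5 h at 37 °C. Measured by: high-throughput flow cytometry with anti-B7-1 and anti-CD8 staining. Read-out: percent CD8+ FL2 mean versus row control. Controls: Unloaded micro-vesicles (low), QL9 vesicles with 0.7% DMSO (high).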
# CaV13 FRET inh – Primary screen for inhibitors of IQ motif and Ca2+-dependent inactivation inhibitor domain binding in CACNA1D, Förster resonance energy transfer in living cells, …; HEK cells, CFP/YFP FRET ICDI-IQ, plate reader, 10 min; percent FRET-ratio fall versus neutral wells; inhibition, % at 12.3 µM; actives 0.098% (n = 340,000); AID 743397;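 active means mean replicate inhibition of at least 30% and at least 1% of replicates passing that level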;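 further: 0% = median of the neutral control wells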
# procasp7 counter – procaspase-7 activators, primary screen, counter-screen for procaspase-3 activator project, biochemical, absorbance, HTS, human; recombinant procaspase-7, Ac-DEVD-pNA absorbance 405 nm; D23A/D198A/D206A triple mutant, cannot self-cleave; scale: DMSO 0, 5 µM enzyme 100; AID 463210, 2010; activation, % at 8.5 µM; actives 0.093% (n = 330,000);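 active means percent activation above the screen-wide mean plus 3 SD, cut at about 25% in these data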
#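 buffer or medium = Zinc-free HEPES/NaCl buffer, pH 7.4 | material = Procaspase-7 triple mutant (PC-7 D3A) | input = 2 µM procaspase-7 mutant as dispensed | signal = Epi-absorbance of released pNA at 405 nm, two timepoints | timing = 1 h preincubation, 2 h reaction | replicates = singlicate compound testing | evaluation = % activation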
# GRK2 aptamer HTS – compounds blocking aptamer binding on GRK2 – biochemical, human GRK2, bead flow cytometry, HTS, primary screen. AID 488847, 2010. inhibition of aptamer binding, % at 10 µM. actives 0.59% (n = 330,000). FAM-aptamer displacement from GRK2;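 active means inhibition of aptamer binding above 40%, roughly 3 SD of noise, on plates passing a quality check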;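 further: median bead fluorescence of bound FAM aptamer so fluorescent compounds give negative values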
# Target sequence (P25098 whole entry, looked up): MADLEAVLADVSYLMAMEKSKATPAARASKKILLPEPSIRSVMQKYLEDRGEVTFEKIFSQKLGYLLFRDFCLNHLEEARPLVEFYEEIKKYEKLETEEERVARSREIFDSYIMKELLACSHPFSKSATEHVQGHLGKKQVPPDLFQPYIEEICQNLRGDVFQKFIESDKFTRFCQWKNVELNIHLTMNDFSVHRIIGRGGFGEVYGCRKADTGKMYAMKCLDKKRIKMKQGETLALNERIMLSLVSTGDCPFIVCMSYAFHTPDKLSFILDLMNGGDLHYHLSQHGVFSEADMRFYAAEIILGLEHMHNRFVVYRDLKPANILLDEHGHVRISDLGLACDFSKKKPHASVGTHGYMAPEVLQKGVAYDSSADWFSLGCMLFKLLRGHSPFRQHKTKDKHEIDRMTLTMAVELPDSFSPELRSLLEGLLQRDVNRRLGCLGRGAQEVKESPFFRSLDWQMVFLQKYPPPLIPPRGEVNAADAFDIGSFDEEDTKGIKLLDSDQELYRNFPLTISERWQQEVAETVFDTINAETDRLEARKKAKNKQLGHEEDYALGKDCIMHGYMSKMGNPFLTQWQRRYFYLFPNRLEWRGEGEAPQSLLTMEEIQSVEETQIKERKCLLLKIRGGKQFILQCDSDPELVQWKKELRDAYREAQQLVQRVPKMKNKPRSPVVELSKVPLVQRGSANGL
# proCasp3 act – activators of human procaspase-3 D3A mutant, primary screen, biochemical, absorbance, PC-3 D3A mutant, single concentration; actives 0.11% (n = 330,000); activation, % at 8.5 µM; Caspase-3 (Homo sapiens), P42574; recombinant procaspase-3 D3A, Ac-DEVD-pNA absorbance 405 nm;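 active means activation above the mean of all tested compounds plus 3 SD, cut at about 21% in these data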;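 further: 0% = DMSO alone and 100% = DMSO wells spiked with extra 5 µM PC-3 D3A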
#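 Test system: Procaspase-3 D3A mutant, all three cleavage aspartates alanine | Dosing: Single dose, 8.5 µM nominal compound, 0.8% DMSO | Schedule: 1 h preincubation, 2 h reaction | Technique: 405 nm absorbance of p-nitroaniline, reads at 0 and 120 min | Repeats: One well per compound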
# aDG glyco act – activators of alpha-DG glycosylation, primary screen, uHTS, Pro5-aDG cells, AlphaScreen; alpha-DG glycosylation AlphaScreen (IIH6); 0% Pro5, 100% B10-LARGE cell signal; activation, % at 10 µM; actives 0.22% (n = 360,000);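 active means activation of at least 8% versus controls, or a plate z-score of at least 8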;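 further: Pro5 are CHO cells carrying HIG-tagged alpha-DG that lacks glycosylation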
# GRK2 inh confirm – GRK2 aptamer-displacing inhibitors, retest, confirmation, biochemical, cherry pick 1, bead flow cytometry. shares compounds with GRK2 aptamer HTS. bead-bound GRK2, FAM-aptamer displacement. aptamer displacement, % at 10 µM. actives 4% (n = 2,000). AID 504451, 2011;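 active means aptamer displacement above 40%, near three times the noise of non-fluorescent compounds, on plates passing quality checks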;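 further: negative values mostly reflect intrinsic compound fluorescence rather than true enhancement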
# FAM quench CP1 – counter-screen for GRK2 aptamer inhibitors: fluorescent aptamer quenchers; shares compounds with GRK2 aptamer HTS; Carboxyfluorescein RNA aptamer on beads, flow cytometry quenching; active compounds read low; fluorescence response (% of DMSO), % at 10 µM; 2,000 tested, under 10 active;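 active means compounds that quench the bead-bound fluorescent RNA probe, cutting fluorescence to under half of the solvent control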;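 further: counterscreen run without GRK2 so only probe quenching by compound is measured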
# GRK2 confirm 2 – GRK2 aptamer-displacing inhibitors, hit retest, confirmation, biochemical, cherry pick 2, bead flow cytometry | shares compounds with GRK2 aptamer HTS | 360 tested, under 10 active | bead-bound GRK2, FAM-aptamer displacement | inhibition of aptamer binding, % at 10 µM;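 active means inhibition of aptamer binding above 40%, about triple the noise seen with nonglowing compounds, on plates passing quality control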;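 further: negative values mostly come from compounds that fluoresce themselves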
# FAM quench SP – counter-screen for GRK2 binding hits: quenchers of fluorescent RNA aptamer. carboxyfluorescein RNA aptamer beads, flow cytometry quenching; active compounds read low. fluorescence response vs DMSO, % at 10 µM. 360 tested, under 10 active. shares compounds with GRK2 aptamer HTS;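 active means response vs DMSO under 50%, meaning signal dropped by over half, treated as fluorescence quencher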;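 further: labelled aptamer on streptavidin beads without GRK2 as a quench counter-screen; 100% = bead fluorescence of DMSO wells and lower means quenching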
# Active calls of the source: *; i = inactive; x = no result shown. Shown are actives, neighbours in structure and some others; about 1.1% of the full set was active somewhere.
SMILES,T cell modulator,CaV13 FRET inh,procasp7 counter,GRK2 aptamer HTS,proCasp3 act,aDG glyco act,GRK2 inh confirm,FAM quench CP1,others
CCn1nc(C(=O)Nc2cccc(C(F)(F)F)c2)c(Cl)c1Cl,720,x,-1,53*,-5,0,1,102,
O=C(Cn1c(C(F)(F)F)nc2ccccc21)OCC(=O)c1c[nH]c2ccccc12,433,-6,0,80*,-7,0,x,x,GRK2 confirm 2=-43;FAM quench SP=102
CC(=O)N(C(C)=O)c1ccc2nc(C)[nH]c(=O)c2c1,329,x,-4,0,1,0,x,x,
COc1ccc(NC(=O)C(=O)N2N=C3CCCCC3C2(O)C(F)(F)F)cc1 (stereo not drawn),352,-7,5,41*,4,0,x,x,GRK2 confirm 2=9;FAM quench SP=109
CC1=C(C(=O)OCC2CCCCC2)C(c2ccc(O)cc2)NC(=O)N1 (stereo not drawn),646,-7,13,16,7,0,-42,192,
C[C@H](O)[C@@H]1C(=O)N2CCc3c([nH]c4cccc(-c5ccccc5)c34)[C@@H]2C[C@@H]1N(C)CC1CCCCC1,x,-4,x,x,x,x,x,x,
COc1ccccc1NCCC(=O)O,539,-1,7,2,2,0,x,x,
CCC(C)NC(=O)NC(=O)CSc1nnc(-c2ccccc2F)n1C1CC1 (stereo not drawn),318,-4,0,49*,9,0,1,106,
CCn1c(SCC(=O)NCc2ccccc2)nc2ccccc2c1=O,272,-9,12,0,9,0,x,x,
CC1CCCCC1NC(=O)COC(=O)CN1C(=O)c2ccccc2C1=O (stereo not drawn),227,-2,8,3,7,0,x,x,
CCCCN(C(=O)c1cccc(-n2cccc2)c1)c1c(N)n(Cc2ccccc2)c(=O)[nH]c1=O,202,-6,-7,46*,4,0,10,97,
COc1ccc(C(=S)Nc2ccc(C)cc2)cc1,508,-3,-22,100*,-7,0,-2,98,
Cc1cc(N/N=C/c2ccco2)c2ccccc2n1,166,3,0,4,9,0,x,x,
O=C1N[C@@H](Cc2ccccc2)[C@@H](c2ccco2)O1,508,-9,-5,1,-3,0,x,x,
CCN(/N=C/c1ccc(Cl)cc1)c1cc(=O)n(C)c(=O)[nH]1,201,14,1,92*,12,0,-8,95,
CCc1ccc(Nc2nnc(SCC(=O)NC(=O)CN3CCCC3=O)s2)cc1,312,-2,4,45*,1,0,19,102,
Cc1cccc(C)c1NC(=O)C1CCCN(CCCc2ccccc2)C1 (stereo not drawn),x,x,x,x,x,0,x,x,
Cc1ccccc1-c1ccc2c(c1)[C@@H]1C[C@H]3[C@@H](CN1CC2)[C@H](C)ON3C,x,-5,x,x,x,x,x,x,
O=C(C1COc2ccccc2O1)N1CCN(c2ccc(F)cc2)CC1 (stereo not drawn),67,-8,-10,0,-5,0,x,x,
CSc1ccccc1NC(=O)CN1C(=O)C2CC=CCC2C1=O (stereo not drawn),x,-5,x,x,x,0,x,x,
CC(Oc1ccccc1Cl)C(=O)N1CCOCC1 (stereo not drawn),335,-3,16,43*,2,0,x,x,GRK2 confirm 2=3;FAM quench SP=100
CCN(CC(=O)NCc1ccc(F)cc1)C(=O)C(C)Oc1cccc(Cl)c1 (stereo not drawn),416,-6,0,79*,0,0,-1,101,
CCn1c(=O)c(C(=O)NNC(=O)c2cccc(Cl)c2)c(O)c2ccccc21,286,-4,5,54*,1,0,-9,105,
O=C(Nc1cccnc1)c1ccc(CSc2ccc(Cl)cc2)o1,x,-9,x,x,x,x,x,x,
CC(=O)N1CCN(C(=O)COC(=O)/C=C/c2ccccc2[N+](=O)[O-])CC1,638,-6,1,0,7,0,x,x,
SMILES,T cell modulator,CaV13 FRET inh,procasp7 counter,GRK2 aptamer HTS,proCasp3 act,aDG glyco act,GRK2 inh confirm,FAM quench CP1,others
COC(=O)C1=C(C)N(Cc2ccc(C(F)(F)F)cc2)C(=NCc2ccc(C(F)(F)F)cc2)NC1c1ccc(F)cc1 (stereo not drawn),x,-7,x,x,x,x,x,x,
Cc1ccc(/C=C2\SC(=S)N(C3CCS(=O)(=O)C3)C2=O)o1 (stereo not drawn),100,-6,-30,43*,-18,0,7,104,
Cc1cc2nc(N3C(=O)CNC3=S)sc2cc1C,140,-3,2,75*,-4,-1,-1,97,
CCN(CC)S(=O)(=O)c1cc(NC(=O)CNc2cccc(S(=O)(=O)N3CCOCC3)c2)ccc1C,559,-1,0,2,-4,0,x,x,
Cc1nc([N+](=O)[O-])cn1CC(Cl)Cn1cc([N+](=O)[O-])nc1C,x,-10,x,x,x,x,x,x,
Cc1cccc(Oc2c(C=O)c3ccccc3n2C)c1,217,x,10,0,1,0,x,x,
COc1ccc(N=C2Sc3ccccc3[C@@H]3C[C@H]4[C@H](CON4C)CN23)c(OC)c1,x,-4,x,x,x,x,x,x,
COc1ccc(CC(=O)NCc2ccc3c(c2)cc(C)n3C)cc1,98,-7,-7,67*,3,0,-2,95,
CCNc1nc(NCC)n2c(SCC(=O)Nc3ccccc3)nnc2n1,258,-3,5,0,2,0,x,x,GRK2 confirm 2=2;FAM quench SP=106
